Measured values from ChEMBL document CHEMBL2021823, “Antiproliferative acetogenins from a Uvaria sp. from the Madagascar dry forest” (J Nat Prod, 2012).

Legend:
[1] = test system: A2780; assay: Antiproliferative activity against human A2780 cells after 2 days by Alamar blue assay; conditions: A2780, 48 h
[2] = test system: NCI-H522; assay: Antiproliferative activity against human NCI-H522 cells after 96 hrs by CellTiter-Glo assay; format: functional, cell-based; conditions: NCI-H522, 96 h
Method in brief: (§1)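 A2058 melanoma and H522 lung cancer cell lines, run at Eisai by procedures similar to those used for the H460 line; activity reported as IC50.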

[3] = test system: A2058; assay: Antiproliferative activity against human A2058 cells after 96 hrs by CellTiter-Glo assay; format: functional, cell-based; conditions: A2058, 96 h; method in brief: as §1

| SMILES | IC50 [1] [µM] | IC50 [2] [µM] | IC50 [3] [µM] |
| --- | --- | --- | --- |
| CCCCCCCCCCCCC[C@H](O)[C@@H]1CC[C@@H]([C@H]2CC[C@H]([C@@H](O)CCCC(O)CCCCCC3=C[C@H](C)OC3=O)O2)O1 (relative stereo) | 6.4 | < 10 | 6.6 |
| CCCCCCCCCCC[C@H](O)[C@@H]1CC[C@@H]([C@H]2CC[C@H]([C@@H](O)CCCCCCCC[C@H](O)CCC3=C[C@H](C)OC3=O)O2)O1 (relative stereo) | 8.8 | < 10 | 7.2 |
